Consider 4 compounds from ChEMBL document CHEMBL1153956, “Synthesis of protein tyrosine phosphatase 1B inhibitors: model validation and docking studies” (Bioorg Med Chem Lett, 2009).

Assay [1] has as its system Rattus norvegicus. Nature of the assay: Antidiabetic activity in sucrose loaded Sprague-Dawley rat model assessed as reduction in blood glucose level at 100 mg/kg. Type of assay: functional. Further details: scale not given: the % may be the effect or the level left.
Assay [2] relates to Rattus norvegicus. The experiment in a line: Antidiabetic activity in streptozotocin-induced diabetic Sprague-Dawley rat model assessed as reduction in blood glucose level at 100 mg/kg. In kind it is functional. Further details: scale not given: the % may be the effect or the level left. The procedure, abridged:
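Streptozotocin-induced diabetic rats received compound, vehicle or metformin as reference standard. Blood glucose was monitored before dosing and up to 24 h after administration. Activity is expressed as percent sugar-lowering effect.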

For assay [3], the target named is T1, Tyrosine-protein phosphatase non-receptor type 1 (Homo sapiens) (UniProt P18031).
T1 sequence (whole entry): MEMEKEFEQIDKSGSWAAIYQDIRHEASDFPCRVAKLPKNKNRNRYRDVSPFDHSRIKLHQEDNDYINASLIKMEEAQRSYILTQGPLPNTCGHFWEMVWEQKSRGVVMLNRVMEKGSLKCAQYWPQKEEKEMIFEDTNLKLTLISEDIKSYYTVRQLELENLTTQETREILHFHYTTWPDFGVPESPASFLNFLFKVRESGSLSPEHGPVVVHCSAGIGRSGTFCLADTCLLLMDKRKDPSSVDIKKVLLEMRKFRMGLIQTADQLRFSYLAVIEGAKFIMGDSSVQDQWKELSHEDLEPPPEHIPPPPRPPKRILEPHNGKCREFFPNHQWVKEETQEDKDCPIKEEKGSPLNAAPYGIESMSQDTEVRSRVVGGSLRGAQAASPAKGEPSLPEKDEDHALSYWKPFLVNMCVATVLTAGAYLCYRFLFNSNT
The experiment in a line: Inhibition of PTP1B at 100 uM. The method, boiled down:
(§1)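 PTP1B was pre-incubated with test compound for 10 min in the reaction system, at graded doses for IC50 or at a single fixed concentration for percent inhibition. Residual activity was measured by the Goldstein method with 10 mM PNPP in 50 mM HEPES pH 7.0 containing 1 mM EDTA and DTT. Peroxovanadate served as control. The reaction was stopped with 0.1 N NaOH and read at 410 nm. p-Nitrophenolate was quantified using ε = 1.78 × 10⁴ M⁻¹ cm⁻¹.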

Assay [4] concerns the target T2, Tyrosine-protein phosphatase non-receptor type 1 (Homo sapiens, UniProt P18031).
T2 sequence (P18031 whole entry): T1 sequence (whole entry)
The experiment in a line: Inhibition of PTP1B. The method, boiled down:
as §1

For the compound `CN(C)C(=N)NC(=N)N` [METFORMIN], the Activity in assay [1] came to 27.2%; in assay [2], 23.9%.

In assay [3], `COc1ccc(CCNC(=O)Cc2cccc3ccccc23)cc1` returned an inhibition of 76.9%. This compound also returned an IC50 in assay [4] of 69 µM. For the same compound, the Activity was 25.1% in assay [1] and 24.1% in assay [2].

Turning to `COc1ccc(CCNC(=O)COc2ccccc2)cc1`, the inhibition in assay [3] turned out to be 68.2%. Besides, in assay [4], it took 71 µM to reach half-maximal inhibition (IC50). For the same compound, the Activity is listed as 24.6% in assay [1] and 20.6% in assay [2].

Compound `COc1ccc(CCNC(=O)Cc2ccccc2[N+](=O)[O-])cc1` returned an inhibition in assay [3] of 62.5%. In addition, in assay [4], the IC50 is 87 µM. Also, the figures for the Activity in assay [1] and in assay [2] were 19.8% and 17.5%, respectively.

Broadly, the inhibition is the percentage by which the read-out fell short of the control. A word on the IC50: it is the concentration that inhibits the measured activity by half.
